Source: ChEMBL document CHEMBL1154420, “Role of a qnr-like gene in the intrinsic resistance of Enterococcus faecalis to fluoroquinolones” (2007)
In brackets after ≈: the same amount, converted by molar mass. Activity calls are given as the source filed them. The rule behind the calls is not given here.

Key:
Escherichia coli [1] = assay: Antibacterial activity against Escherichia coli DH10B containing ORI23::qnr-cat promoter mutant by twofold dilution method; type: functional; settings: K-12 substr. DH10B
In short: (§1)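 Heterologous hosts carrying pORI23 or pORI23::qnr-cat (cat reporter downstream of qnr); MICs of ofloxacin, ciprofloxacin, levofloxacin, sparfloxacin and moxifloxacin by standard twofold dilution. Transformants selected on erythromycin 500 μg/ml plus chloramphenicol 20 μg/ml (E. coli DH10B) or erythromycin 5 μg/ml plus chloramphenicol 5 μg/ml (S. aureus, L. lactis). Blood-supplemented agar for L. lactis.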

Enterococcus faecalis [2] = assay: Antibacterial activity against Enterococcus faecalis JH2-2 by broth microdilution method; type: functional
Enterococcus faecalis [3] = assay: Antibacterial activity against Enterococcus faecalis JH2-2-omega-pG1KT mutant with inactivated qnr gene by broth microdilution method; type: functional
Enterococcus faecalis [4] = assay: Antibacterial activity against Enterococcus faecalis JH2-2-delta-pG1KT mutant by broth microdilution method; type: functional
Enterococcus faecalis [5] = assay: Antibacterial activity against Enterococcus faecalis JH2-2 containing ORI23 promoter by broth microdilution method; type: functional
In short: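 Broth microdilution MIC in Mueller-Hinton broth per CA-SFM, three independent experiments; JH2-2 host carrying pORI23 vector. Narrow dilution series: ofloxacin 1–128 μg/ml (1, 1.5, 2 … 8, 16, 32, 64, 128), ciprofloxacin 0.5–64 μg/ml (0.5, 0.75, 1 … 4, 8, 16, 32, 64). Growth at 37°C.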

Enterococcus faecalis [6] = assay: Antibacterial activity against Enterococcus faecalis JH2-2-omega-pG1KT/pORI23::qnr-cat mutant with qnr gene complementation by broth microdilution method; type: functional
Enterococcus faecalis [7] = assay: Antibacterial activity against Enterococcus faecalis JH2-2 containing ORI23::qnr-cat promoter mutant overexpressing qnr by broth microdilution method; type: functional
Staphylococcus aureus [8] = assay: Antibacterial activity against Staphylococcus aureus RN4220 containing ORI23::qnr-cat promoter mutant by twofold dilution method; type: functional; in short: as §1
Lactococcus lactis [9] = assay: Antibacterial activity against Lactococcus lactis IL-1419 by twofold dilution method; type: functional
In short: (§2)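 Heterologous-expression MIC by standard twofold dilution; L. lactis IL-1419 transformed with pORI23 vector or pORI23::qnr-cat by electroporation, selected on erythromycin 5 μg/ml plus chloramphenicol 5 μg/ml; routine growth at 37°C on TS agar with 10% horse blood.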

Lactococcus lactis [10] = assay: Antibacterial activity against Lactococcus lactis IL-1419 containing ORI23 promoter by twofold dilution method; type: functional; in short: as §2
Lactococcus lactis [11] = assay: Antibacterial activity against Lactococcus lactis IL-1419 containing ORI23::qnr-cat promoter mutant by twofold dilution method; type: functional; in short: as §1
Staphylococcus aureus [12] = assay: Antibacterial activity against Staphylococcus aureus RN4220 by twofold dilution method; type: functional; in short: as §1
Staphylococcus aureus [13] = assay: Antibacterial activity against Staphylococcus aureus RN4220 containing ORI23 promoter by twofold dilution method; type: functional; in short: as §1
Escherichia coli [14] = assay: Antibacterial activity against Escherichia coli DH10B by twofold dilution method; type: functional; settings: K-12 substr. DH10B; in short: as §1
Escherichia coli [15] = assay: Antibacterial activity against Escherichia coli DH10B containing ORI23 promoter by twofold dilution method; type: functional; settings: K-12 substr. DH10B; in short: as §1
Escherichia coli [16] = assay: Inhibition of Escherichia coli DNA gyrase-mediated Escherichia coli pBR322 DNA supercoiling at 1 ug/mL in presence of 0.9 uM histidine6-tagged Enterococcus faecalis qnr protein preincubated before compound administration by agarose gel electrophoresis
In short: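 Dialyzed C-terminal His6-tagged Qnr (from E. coli BL21(DE3), IPTG 1 mM, Ni-NTA purified, 0.9 μM) preincubated with E. coli gyrase 1 h at 25°C before drug; then 1 U gyrase, 0.5 μg relaxed pBR322, buffer with 1 mM ATP, pH 7.5, 37°C 30 min; readout by 1% agarose gel, ethidium bromide.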

Escherichia coli [17] = assay: Inhibition of Escherichia coli DNA gyrase-mediated Escherichia coli pBR322 DNA supercoiling at 1 ug/mL by agarose gel electrophoresis
In short: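 Supercoiling assay: 1 U purified E. coli gyrase with 0.5 μg relaxed pBR322 in 35 mM Tris-HCl pH 7.5, 24 mM KCl, 4 mM MgCl2, 2 mM DTT, 1.8 mM spermidine, 1 mM ATP, 6.5% glycerol, 0.1 mg/ml albumin; drug incubated 1 h 25°C then 30 min 37°C; topoisomers resolved on 1% agarose, ethidium bromide, 16 h at 3.5 V/cm.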

Enterococcus faecalis [18] = assay: microbe, parasite or virus in culture; settings: ATCC 29212

Row | Compound | MIC (Escherichia coli [1]) [µg/mL] | MIC (Enterococcus faecalis [2]) [µg/mL] | MIC (Enterococcus faecalis [3]) [µg/mL] | MIC (Enterococcus faecalis [4]) [µg/mL] | MIC (Enterococcus faecalis [5]) [µg/mL] | MIC (Enterococcus faecalis [6]) [µg/mL] | MIC (Enterococcus faecalis [7]) [µg/mL] | MIC (Staphylococcus aureus [8]) [µg/mL] | MIC (Lactococcus lactis [9]) [µg/mL] | MIC (Lactococcus lactis [10]) [µg/mL] | MIC (Lactococcus lactis [11]) [µg/mL] | MIC (Staphylococcus aureus [12]) [µg/mL] | MIC (Staphylococcus aureus [13]) [µg/mL] | MIC (Escherichia coli [14]) [µg/mL] | MIC (Escherichia coli [15]) [µg/mL] | Activity (Escherichia coli [16]) | Activity (Escherichia coli [17]) | MIC (Enterococcus faecalis [18]) [µg/mL]
1 | O=C(O)c1cn(C2CC2)c2cc(N3CCNCC3)c(F)cc2c1=O [CIPROFLOXACIN] | 0.032 (≈ 0.0966 µM) | 1.5 (≈ 4.53 µM) | 0.75 (≈ 2.26 µM) | 1.75 (≈ 5.28 µM) | 2 (≈ 6.04 µM) | 8 (≈ 24.1 µM) | 8 (≈ 24.1 µM) | 2 (≈ 6.04 µM) | 2 (≈ 6.04 µM) | 2 (≈ 6.04 µM) |  |  |  |  |  |  |  | 
2 | C[C@H]1COc2c(N3CCN(C)CC3)c(F)cc3c(=O)c(C(=O)O)cn1c23.C[C@H]1COc2c(N3CCN(C)CC3)c(F)cc3c(=O)c(C(=O)O)cn1c23.O [LEVOFLOXACIN] | 0.125 |  |  |  |  |  |  | 1 | 0.5 | 0.5 | 2 | 0.25 | 0.25 |  |  |  |  | 
3 | COc1c(N2C[C@@H]3CCCN[C@@H]3C2)c(F)cc2c(=O)c(C(=O)O)cn(C3CC3)c12 [MOXIFLOXACIN] | 0.032 (≈ 0.0797 µM) |  |  |  |  |  |  | 0.25 (≈ 0.623 µM) | 0.25 (≈ 0.623 µM) | 0.25 (≈ 0.623 µM) | 1 (≈ 2.49 µM) |  |  | 0.002 (≈ 0.00498 µM) | 0.002 (≈ 0.00498 µM) |  |  | 
4 | CC1COc2c(N3CCN(C)CC3)c(F)cc3c(=O)c(C(=O)O)cn1c23 (centres undefined) [OFLOXACIN] | 0.125 (≈ 0.346 µM) | 3 (≈ 8.3 µM) | 1.5 (≈ 4.15 µM) | 3 (≈ 8.3 µM) | 3.5 (≈ 9.69 µM) | 32 (≈ 88.6 µM) | 32 (≈ 88.6 µM) | 2 (≈ 5.53 µM) | 1 (≈ 2.77 µM) | 1 (≈ 2.77 µM) | 4 (≈ 11.1 µM) | 0.5 (≈ 1.38 µM) | 0.5 (≈ 1.38 µM) |  |  | inactive | Active | 2 (≈ 5.53 µM)
5 | C[C@@H]1CN(c2c(F)c(N)c3c(=O)c(C(=O)O)cn(C4CC4)c3c2F)C[C@H](C)N1 [SPARFLOXACIN] | 0.064 (≈ 0.163 µM) |  |  |  |  |  |  | 1 (≈ 2.55 µM) | 0.5 (≈ 1.27 µM) | 0.5 (≈ 1.27 µM) | 4 (≈ 10.2 µM) | 0.125 (≈ 0.319 µM) | 0.125 (≈ 0.319 µM) | 0.002 (≈ 0.0051 µM) | 0.004 (≈ 0.0102 µM) |  |  | 
